Data on 19 molecules can be found in ChEMBL document CHEMBL4219164, “Design, synthesis and biological evaluation of novel 3-substituted pyrazolopyrimidine derivatives as potent Bruton's tyrosine kinase (BTK) inhibitors” (Bioorg Med Chem, 2018).

The target in experiment [1] is Tyrosine-protein kinase BTK (Homo sapiens, UniProt Q06187). Nature of the experiment: Inhibition of full length human N-terminal GST-tagged BTK (2 to 659 residues) expressed in baculovirus expression system using biotinylated substrate after 50 mins by HTRF assay.
Tyrosine-protein kinase BTK, sequence (Q06187 whole entry, the tested form may be a part): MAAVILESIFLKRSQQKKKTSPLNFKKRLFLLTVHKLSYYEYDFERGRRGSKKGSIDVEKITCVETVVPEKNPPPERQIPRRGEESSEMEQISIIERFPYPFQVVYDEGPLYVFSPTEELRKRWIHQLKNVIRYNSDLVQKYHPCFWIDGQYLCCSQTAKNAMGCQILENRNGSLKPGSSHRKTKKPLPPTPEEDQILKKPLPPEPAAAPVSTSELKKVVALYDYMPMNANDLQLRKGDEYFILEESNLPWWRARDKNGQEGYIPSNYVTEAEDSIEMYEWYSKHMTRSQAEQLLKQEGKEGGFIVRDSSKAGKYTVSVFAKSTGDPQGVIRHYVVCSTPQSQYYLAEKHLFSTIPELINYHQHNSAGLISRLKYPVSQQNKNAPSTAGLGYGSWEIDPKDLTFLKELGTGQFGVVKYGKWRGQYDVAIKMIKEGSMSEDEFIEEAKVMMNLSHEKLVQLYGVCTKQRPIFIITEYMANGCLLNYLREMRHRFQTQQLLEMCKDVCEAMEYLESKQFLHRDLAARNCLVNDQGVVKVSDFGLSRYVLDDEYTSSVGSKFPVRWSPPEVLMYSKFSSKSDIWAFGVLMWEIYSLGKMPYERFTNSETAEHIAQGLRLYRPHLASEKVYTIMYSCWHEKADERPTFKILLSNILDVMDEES
For a further experiment, the system named is Ramos. Nature of the experiment: Antiproliferative activity against human Ramos cells after 48 hrs by CCK8-based assay. It counts as functional, cell-based. (In general: Tetrazolium dyes change colour on reduction, which living cells bring about.)
A further experiment relates to Raji. Description: Antiproliferative activity against human Raji cells after 48 hrs by CCK8-based assay. It counts as functional, cell-based. The gist of the method:
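CCK-8 viability readout. Cells were seeded at 2000–3000 per well and held 24 h at 37 °C in 5% CO2, then exposed to compound at five concentrations within 1.25–40 μM, each in triplicate. CCK-8 was added for a further 1–4 h and absorbance read at 450 nm, with cell number set to give 0.5–1.2. IC50 was taken as the mean of at least three experiments.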

In turn, `C=CC(=O)N1CCC[C@@H](n2nc(C#CCOc3ccc(OC)cc3)c3c(N)ncnc32)C1` came in with an IC50 in experiment [1] of 0.0896 µM.

With `C=CC(=O)N1CCC[C@@H](n2nc(CCCOc3ccccc3)c3c(N)ncnc32)C1`, the IC50 in experiment [1] is 0.0222 µM.

`C=CC(=O)N1CCC[C@@H](n2nc(C#CCOc3cccc(Cl)c3)c3c(N)ncnc32)C1`: the half-inhibitory concentration (IC50) in experiment [1] was 0.0181 µM; with Ramos, above 40 µM; with Raji, 2.28 µM.

As to `C=CC(=O)N1CCC[C@@H](n2nc(/C=C/COc3ccccc3)c3c(N)ncnc32)C1`, the IC50 in experiment [1] was 0.0113 µM.

Consider `C=CC(=O)N1CCC[C@@H](n2nc(C#CCOc3ccccc3C)c3c(N)ncnc32)C1`, for which the IC50 in experiment [1] was determined as 0.0492 µM.

Turning to `C=CC(=O)N1CCC[C@@H](n2nc(C#CCSc3ccccc3)c3c(N)ncnc32)C1`, the IC50 in experiment [1] was 0.011 µM; in the experiment with Ramos, 37.2 µM; with Raji, 2.72 µM.

As to `C=CC(=O)N1CCC[C@@H](n2nc(C#CCOc3ccccc3)c3c(N)ncnc32)C1`, the 50% inhibitory concentration (IC50) in experiment [1] came out at 0.00795 µM; in the experiment on Ramos, 8.91 µM; with Raji it was 1.8 µM.

`C=CC(=O)N1CCC[C@@H](n2nc(C#CCc3ccccc3)c3c(N)ncnc32)C1` displayed a concentration for half-maximal inhibition (IC50) in experiment [1] of 0.102 µM.

Consider `C=CC(=O)N1CCC[C@@H](n2nc(C#CCOc3cccc(C(F)(F)F)c3)c3c(N)ncnc32)C1`, for which the IC50 in experiment [1] came to 0.209 µM.

`C=CC(=O)N1CCC[C@@H](n2nc(C#CCOc3ccc(C)cc3)c3c(N)ncnc32)C1` had an IC50 in experiment [1] of 0.0269 µM.

On to `C=CC(=O)N1CCC[C@@H](n2nc(C#CCNc3ccccc3)c3c(N)ncnc32)C1`, for which the IC50 is 0.0181 µM in experiment [1], 18.2 µM with Ramos and above 40 µM with Raji.

As to `C=CC(=O)N1CCC[C@@H](n2nc(C#CCOc3cccc(OC)c3)c3c(N)ncnc32)C1`, the figures for the IC50 (in experiment [1]; with Ramos; with Raji) were 0.00984 µM, above 40 µM and 1.69 µM, respectively.

For the molecule `C=CC(=O)N1CCC[C@@H](n2nc(C#CCOc3cccc(C)c3)c3c(N)ncnc32)C1`, it took 0.0208 µM to reach half-maximal inhibition in experiment [1] (IC50).

Take `C=CC(=O)N1CCC[C@@H](n2nc(C#CCOc3cccc(C(C)C)c3)c3c(N)ncnc32)C1`: half-maximal inhibition in experiment [1] (IC50) required 0.0454 µM.

Turning to `C=CC(=O)N1CCC[C@@H](n2nc(C#CCCc3ccccc3)c3c(N)ncnc32)C1`, the IC50 in experiment [1] was 0.0159 µM; with Ramos, above 40 µM; in the experiment with Raji, 1.62 µM.

For `C=CC(=O)N1CCC[C@@H](n2nc(C#CCCOc3ccccc3)c3c(N)ncnc32)C1`, the IC50 in experiment [1] was 0.0398 µM.

With `C=CC(=O)N1CCC[C@@H](n2nc(C#CCOc3ccccc3OC)c3c(N)ncnc32)C1`, half-maximal inhibition in experiment [1] (IC50) was put at 0.0382 µM.

Take `C=CC(=O)N1CCC[C@@H](n2nc(/C=C\COc3ccccc3)c3c(N)ncnc32)C1`: the IC50 in experiment [1] was 0.0232 µM; in the experiment on Ramos it was 14.6 µM; with Raji, above 40 µM.

In turn, `C=CC(=O)N1CCC[C@@H](n2nc(-c3ccc(Oc4ccccc4)cc3)c3c(N)ncnc32)C1` [IBRUTINIB] showed an IC50 in the experiment on Raji of 1.49 µM.

In general, IC50 refers to the concentration at which inhibition is half-maximal. Low values mean higher potency, high ones lower potency.
